# Calls of active or inactive are those of the source. The rule behind the calls is not given here.
# Legend:
# Mus musculus [1] = assay: Anti-obesity activity in high fat diet-induced obese C57BL/6J mouse model assessed as decrease in fat mass at 10 mg/kg, po for 6 weeks by NMR-MRI analysis; type: functional, organism-based
# Summary of the method: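 Male C57BL/6J mice, 5-6 weeks old (22-25 g), made obese on a 60% fat diet. Dosed orally for six weeks, dissolved in DMSO then mixed into 5% gum acacia in normal saline (working DMSO <5%), against HFD vehicle-treated mice. Total body fat compared at end of treatment, n=4-5/group, by one-way ANOVA with Newman-Keuls test.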
# Mus musculus [2] = assay: Anti-obesity activity in high fat diet-induced obese C57BL/6J mouse model assessed as reduction in body weight gain at 10 mg/kg, po for 6 weeks; type: functional, organism-based
# Summary of the method: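 High-fat (60% fat) diet-induced obese male C57BL/6J mice, started at 5-6 weeks old and 22-25 g. Oral dosing for six weeks from a DMSO stock diluted into 5% gum acacia/normal saline (working DMSO <5%), against HFD vehicle controls. Cumulative body weight gain tracked over treatment, n=4-5, analysed by two-way ANOVA.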
# Mus musculus [3] = assay: Anti-obesity activity in high fat diet-induced obese C57BL/6J mouse model assessed as plasma leptin level at 20 mg/kg, po for 6 weeks (reference value: 1751 +/- 325.4 pg/mg); type: functional
# Mus musculus [4] = assay: Effect on serum triglyceride level in high fat diet-induced obese C57BL/6J mouse model at 20 mg/kg, po for 6 weeks (reference value: 40.96 +/- 4.592 mg/dl); type: functional
# Mus musculus [5] = assay: Anti-obesity activity in high fat diet-induced obese C57BL/6J mouse model assessed as fasting glucose level at 20 mg/kg, po for 6 weeks (reference value: 93.17 +/- 5.793 mg/dL); type: functional
# Summary of the method: (§1)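 Male C57BL/6J mice, 5-6 weeks old, 22-25 g, fed 60% fat diet to induce obesity. Dosed orally once at 20 mg/kg for six weeks; drug dissolved in DMSO, then mixed into 5% gum acacia in normal saline (working DMSO <5%). Controls were vehicle-treated HFD mice. Body weight was tracked, and fasting glucose was read by glucose meter after a 16 h fast; n=4-6.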
# Mus musculus [6] = assay: Effect on total cholesterol level in high fat diet-induced obese C57BL/6J mouse model at 20 mg/kg, po for 6 weeks (reference value: 120.8 +/- 7.206 mg/dl); type: functional
# Mus musculus [7] = assay: Antiobesity activity in high fat diet-induced obese C57BL/6J mouse model assessed as improvement in glucose tolerance at 20 mg/kg, po measured post glucose challenge by intraperitoneal glucose tolerance test; type: functional, organism-based
# Summary of the method: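 After six weeks of oral dosing (20 mg/kg) in HFD obese C57BL/6J mice, animals were fasted 16 h and baseline glucose was taken from the tail tip. Glucose 2 g/kg was given i.p., and blood glucose was measured at 15, 30, 60, 90 and 120 min. Mean ± SEM, 4-5 mice/group.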
# Mus musculus [8] = assay: Anti-obesity activity in high fat diet-induced obese C57BL/6J mouse model assessed as reduction in body weight at 20 mg/kg, po for 6 weeks; type: functional; summary of the method: as §1
# Mus musculus [9] = assay: Effect on HDL cholesterol level in high fat diet-induced obese C57BL/6J mouse model at 20 mg/kg, po for 6 weeks (reference value: 57.8 +/- 3.385 mg/dl); type: functional
# Mus musculus [10] = assay: Anti-obesity activity in high fat diet-induced obese C57BL/6J mouse model assessed as lean mass at 20 mg/kg, po for 6 weeks by NMR-MRI analysis (reference value: 25.58 +/- 0.6789 g); type: functional
# Mus musculus [11] = assay: Anti-obesity activity in high fat diet-induced obese C57BL/6J mouse model assessed as fat mass at 20 mg/kg, po for 6 weeks by NMR-MRI analysis (reference value: 16.52 +/- 1.154 g); type: functional
# Mus musculus [12] = assay: Anti-obesity activity in high fat diet-induced obese C57BL/6J mouse model assessed as reduction in body weight gain at 20 mg/kg, po for 6 weeks; type: functional, organism-based; summary of the method: as §1
# Mus musculus [13] = assay: Effect on LDL cholesterol level in high fat diet-induced obese C57BL/6J mouse model at 20 mg/kg, po for 6 weeks (reference value: 11.56 +/- 1.587 mg/dl); type: functional
Structure (SMILES),Activity (Mus musculus [1]),Activity (Mus musculus [2]),Activity (Mus musculus [3]),Activity (Mus musculus [4]),Activity (Mus musculus [5]),Activity (Mus musculus [6]),Activity (Mus musculus [7]),Activity (Mus musculus [8]),Activity (Mus musculus [9]),Activity (Mus musculus [10]),Activity (Mus musculus [11]),Activity (Mus musculus [12]),Activity (Mus musculus [13])
C[C@H]1CNCCc2ccc(Cl)cc21,Active,Active,,,,,,,,,,,
COc1ccc(-c2cc3cc(C4Nc5ccccc5C(=O)N4C)cc(C)c3oc2=O)cc1 (stereo not drawn),,,807.6 pg/mg,36.97 mg/dL,63 mg/dL,95.6 mg/dL,inactive,0.72 g,45.92 mg/dL,23.16 g,13.01 g,Active,10.4 mg/dL
